# In ChEMBL document CHEMBL3734675, “Synthesis, antimycobacterial and antibacterial activity of fluoroquinolone derivatives containing an 3-alkoxyimino-4-(cyclopropylanimo)methylpyrrolidine moiety” (2015):
# Test system: Mycobacterium tuberculosis
# Experiment: Antimycobacterial activity against isoniazid/rifampicin-resistant Mycobacterium tuberculosis 6133 clinical isolate incubated for 7 days by microplate Alamar Blue assay
# Format: functional
# Conditions: Mycobacterium tuberculosis, 6133, 168 h
# How it was run: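 Fluorescence read-out. MIC is the lowest concentration that reduces fluorescence by at least 90% relative to the mean of replicate bacterium-only controls. Isoniazid and rifampicin were included as reference drugs.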
row,SMILES,MIC90 [µg/mL]
1,NNC(=O)c1ccncc1 [ISONIAZID],4
2,CO[C@H]1/C=C/O[C@@]2(C)Oc3c(C)c(O)c4c(O)c(c(/C=N/N5CCN(C)CC5)c(O)c4c3C2=O)NC(=O)/C(C)=C\C=C\[C@H](C)[C@H](O)[C@@H](C)[C@@H](O)[C@@H](C)[C@H](OC(C)=O)[C@@H]1C [RIFAMPIN],> 40
3,CCO/N=C1/CN(c2nc3c(cc2F)c(=O)c(C(=O)O)cn3C2CC2)CC1(C)CNC1CC1 (stereo not drawn),0.11
